From ChEMBL document CHEMBL1139389, “Discovery of the Poly(ADP-ribose) polymerase (PARP) inhibitor 2-[(R)-2-methylpyrrolidin-2-yl]-1H-benzimidazole-4-carboxamide (ABT-888) for the treatment of cancer” (J Med Chem, 2009)

Key:
[1] = Oral bioavailability in Sprague-Dawley rat at 5 mg/kg; assay type: ADME, organism-based; settings: in vivo
[2] = AUC in cynomolgus monkey at 2.5 mg/kg, po; assay type: ADME, organism-based, Macaca fascicularis; design: dose 2.5 mg/kg, route oral; settings: plasma
[3] = AUC in CD1 mouse at 10 mg/kg, po; assay type: ADME, organism-based; design: dose 10 mg/kg, route oral; settings: plasma
In short: (§1)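 Mouse PK: oral dose 10 mg/kg in 2.5% EtOH, 1 drop Tween-80, 25% PEG400 in PBS; iv dose 3 mg/kg in 2.5% EtOH, 5% DMSO, 1 drop Tween-80, 25% PEG400 in PBS. Oral bioavailability, iv half-life, oral AUC and Cmax derived from plasma profiles.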

[4] = Half life in cynomolgus monkey at 2.5 mg/kg, iv; assay type: ADME, organism-based, Macaca fascicularis; design: dose 2.5 mg/kg, route intravenous; settings: in vivo
Cytochrome P450 3A4 = Cytochrome P450 3A4 (Homo sapiens, UniProt P08684); test: Inhibition of CYP3A4 in human liver microsomes; assay type: ADME, Microsome
[5] = Volume of distribution at steady state in cynomolgus monkey at 2.5 mg/kg; assay type: ADME, organism-based, Macaca fascicularis; design: dose 2.5 mg/kg; settings: in vivo, read-out: Vdss
[6] = Volume of distribution at steady state in CD1 mouse at 10 mg/kg; assay type: ADME, organism-based; design: dose 10 mg/kg; settings: in vivo, read-out: Vdss
[7] = AUC in Beagle dog at 2.5 mg/kg, po; assay type: ADME, organism-based, Canis lupus familiaris; design: dose 2.5 mg/kg, route oral; settings: plasma
[8] = Half life in Beagle dog at 2.5 mg/kg, iv; assay type: ADME, organism-based, Canis lupus familiaris; design: dose 2.5 mg/kg, route intravenous; settings: in vivo
[9] = Clearance in cynomolgus monkey at 2.5 mg/kg; assay type: ADME, organism-based, Macaca fascicularis; design: dose 2.5 mg/kg; settings: in vivo
[10] = Oral bioavailability in CD1 mouse at 10 mg/kg; assay type: ADME, organism-based; settings: in vivo; in short: as §1
[11] = Protein binding in CD1 mouse plasma at 5 uM; assay type: ADME, cell-free; settings: read-out: PPB (converted)
[12] = Clearance in Beagle dog at 2.5 mg/kg; assay type: ADME, organism-based, Canis lupus familiaris; design: dose 2.5 mg/kg; settings: in vivo
[13] = Protein binding in human plasma at 5 uM; assay type: ADME, cell-free; settings: read-out: PPB (converted)
[14] = Half life in CD1 mouse at 3 mg/kg, iv; assay type: ADME, organism-based; design: dose 3 mg/kg, route intravenous; settings: in vivo; in short: as §1
Cytochrome P450 2C19 = Cytochrome P450 2C19 (Homo sapiens, UniProt P33261); test: Inhibition of CYP2C19 in human liver microsomes; assay type: ADME, Microsome
Cytochrome P450 1A2 = target: T1, Cytochrome P450 1A2 (Homo sapiens, UniProt P05177); test: Inhibition of CYP1A2 in human liver microsomes; assay type: ADME, Microsome
T1 sequence (P05177 whole entry): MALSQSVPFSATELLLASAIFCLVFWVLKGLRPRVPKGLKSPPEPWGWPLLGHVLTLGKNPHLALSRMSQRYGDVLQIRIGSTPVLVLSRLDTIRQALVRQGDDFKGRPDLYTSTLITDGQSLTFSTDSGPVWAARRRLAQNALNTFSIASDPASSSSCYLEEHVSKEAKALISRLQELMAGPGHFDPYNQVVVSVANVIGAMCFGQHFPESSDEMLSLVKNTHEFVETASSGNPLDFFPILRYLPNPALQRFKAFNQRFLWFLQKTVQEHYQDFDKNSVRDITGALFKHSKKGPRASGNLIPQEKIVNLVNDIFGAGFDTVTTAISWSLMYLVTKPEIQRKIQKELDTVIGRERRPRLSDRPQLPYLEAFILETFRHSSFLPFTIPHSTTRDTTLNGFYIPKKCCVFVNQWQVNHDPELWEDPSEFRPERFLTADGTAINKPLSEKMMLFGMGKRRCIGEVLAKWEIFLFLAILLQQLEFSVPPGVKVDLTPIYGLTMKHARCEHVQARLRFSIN

B16-F10 [15] = test: Potentiation of temozolomide-induced cytotoxicity against mouse B16F10 cells xenografted in C57BL/6 mouse assessed as growth inhibition at 5 mg/kg/day, po after 17 days relative to temozolomide monotherapy; assay type: functional
In short: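 B16F10 syngeneic model: 6×10^4 cells in 50% matrigel injected sc into the flank of 6–8 week old female C57BL/6 mice (20 g), allocated to groups by injection order. Inhibitor given po bid days 6–11 at 1, 5 or 12.5 mg/kg/day; temozolomide 50 mg/kg/day po qd days 6–11. Tumor volume by caliper as L×W²/2; TGI versus temozolomide alone.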

Cytochrome P450 2C9 = Cytochrome P450 2C9 (Homo sapiens, UniProt P11712); test: Inhibition of CYP2C9 in human liver microsomes; assay type: ADME, Microsome
[16] = Clearance in Sprague-Dawley rat at 5 mg/kg; assay type: ADME, organism-based; design: dose 5 mg/kg; settings: in vivo
[17] = Oral bioavailability in cynomolgus monkey at 2.5 mg/kg; assay type: ADME, organism-based, Macaca fascicularis; settings: in vivo
[18] = Cmax in Sprague-Dawley rat at 5 mg/kg, po; assay type: ADME, organism-based; design: dose 5 mg/kg, route oral; settings: in vivo
[19] = Protein binding in cynomolgus monkey plasma at 5 uM; assay type: ADME, cell-free, Macaca fascicularis; settings: read-out: PPB (converted)
Cytochrome P450 2A6 = target: T2, Cytochrome P450 2A6 (Homo sapiens, UniProt P11509); test: Inhibition of CYP2A6 in human liver microsomes; assay type: ADME, Microsome
T2 sequence (P11509 whole entry): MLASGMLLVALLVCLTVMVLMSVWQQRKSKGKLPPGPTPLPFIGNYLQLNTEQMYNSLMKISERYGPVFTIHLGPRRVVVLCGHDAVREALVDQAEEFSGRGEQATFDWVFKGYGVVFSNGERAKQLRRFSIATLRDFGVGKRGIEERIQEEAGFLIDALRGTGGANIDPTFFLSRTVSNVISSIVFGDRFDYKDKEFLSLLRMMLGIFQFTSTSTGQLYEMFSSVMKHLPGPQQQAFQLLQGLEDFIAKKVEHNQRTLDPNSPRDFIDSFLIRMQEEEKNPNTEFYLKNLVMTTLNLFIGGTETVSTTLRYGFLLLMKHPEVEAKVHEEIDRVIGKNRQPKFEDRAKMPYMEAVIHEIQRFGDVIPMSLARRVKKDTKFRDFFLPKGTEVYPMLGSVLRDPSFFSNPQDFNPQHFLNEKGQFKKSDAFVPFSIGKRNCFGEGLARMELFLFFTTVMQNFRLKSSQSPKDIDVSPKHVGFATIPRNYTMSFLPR

MX1 [20] = test: Potentiation of cyclophosphamide-induced cytotoxicity against human MX1 cells xenografted in SCID mouse assessed as growth inhibition at 5 mg/kg/day, sc osmotic minipump after 48 days relative to cyclophosphamide monotherapy; assay type: functional; settings: route subcutaneous
In short: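 Female SCID mice bearing sc MX-1 brei (0.2 cc of 1:10, day 0), size-matched on day 15, 10 per group. Inhibitor 5, 12.5 or 25 mg/kg/day by sc osmotic minipump for 14 days from day 18; cyclophosphamide 12.5 mg/kg ip on days 20, 24 and 28. Volumes from caliper L×W²/2; TGI versus cyclophosphamide alone.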

[21] = Half life in Sprague-Dawley rat at 5 mg/kg, iv; assay type: ADME, organism-based; design: dose 5 mg/kg, route intravenous; settings: in vivo
[22] = AUC in Sprague-Dawley rat at 5 mg/kg, po; assay type: ADME, organism-based; design: dose 5 mg/kg, route oral; settings: plasma
B16-F10 [23] = test: Antitumor activity against mouse B16F10 cells xenografted in C57BL/6 mouse assessed as tumor volume at 12.5 mg/kg/day, po after 14 days; assay type: functional
[24] = Cmax in Beagle dog at 2.5 mg/kg, po; assay type: ADME, organism-based, Canis lupus familiaris; design: dose 2.5 mg/kg, route oral; settings: in vivo
MX1 [25] = test: Potentiation of carboplatin-induced cytotoxicity against human MX1 cells xenografted in SCID mouse assessed as growth inhibition at 1 mg/kg/day, sc osmotic minipump after 42 days relative to carboplatin monotherapy; assay type: functional; settings: route subcutaneous
In short: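 MX-1 xenograft: 0.2 cc of 1:10 tumor brei injected sc into the flank of female SCID mice on day 0; size-matched on day 15, 10 mice/group. Inhibitor 1–50 mg/kg/day by sc osmotic minipump for 14 days from day 18; carboplatin 10 mg/kg ip on days 20, 24 and 28. Caliper volumes as L×W²/2; TGI relative to carboplatin alone.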

Chain of Cytochrome P450 2C19 (P33261 whole entry): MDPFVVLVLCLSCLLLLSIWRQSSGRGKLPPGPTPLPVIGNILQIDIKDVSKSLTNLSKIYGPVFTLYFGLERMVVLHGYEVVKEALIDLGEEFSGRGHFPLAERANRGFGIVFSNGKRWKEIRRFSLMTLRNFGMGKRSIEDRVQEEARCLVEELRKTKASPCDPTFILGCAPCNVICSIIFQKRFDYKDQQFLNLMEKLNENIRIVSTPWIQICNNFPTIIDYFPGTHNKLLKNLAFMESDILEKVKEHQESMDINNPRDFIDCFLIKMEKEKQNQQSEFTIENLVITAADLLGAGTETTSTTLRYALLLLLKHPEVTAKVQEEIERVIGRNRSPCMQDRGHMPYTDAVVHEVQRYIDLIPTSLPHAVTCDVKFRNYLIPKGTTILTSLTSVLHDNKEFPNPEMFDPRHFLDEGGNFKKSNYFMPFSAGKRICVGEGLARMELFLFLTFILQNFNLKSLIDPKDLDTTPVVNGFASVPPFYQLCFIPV
Chain of Cytochrome P450 3A4 (P08684 whole entry): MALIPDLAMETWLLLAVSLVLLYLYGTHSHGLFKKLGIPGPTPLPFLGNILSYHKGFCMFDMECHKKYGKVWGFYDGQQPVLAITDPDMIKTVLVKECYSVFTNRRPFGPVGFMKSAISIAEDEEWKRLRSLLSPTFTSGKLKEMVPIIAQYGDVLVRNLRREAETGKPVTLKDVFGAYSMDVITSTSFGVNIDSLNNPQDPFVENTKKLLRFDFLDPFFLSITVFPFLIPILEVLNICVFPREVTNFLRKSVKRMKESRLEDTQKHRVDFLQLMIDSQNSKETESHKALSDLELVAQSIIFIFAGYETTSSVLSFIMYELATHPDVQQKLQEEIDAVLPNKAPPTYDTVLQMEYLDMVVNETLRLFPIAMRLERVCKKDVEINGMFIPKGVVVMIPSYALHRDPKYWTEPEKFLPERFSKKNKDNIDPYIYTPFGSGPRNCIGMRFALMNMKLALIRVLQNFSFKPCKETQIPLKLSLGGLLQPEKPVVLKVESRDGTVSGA
Chain of Cytochrome P450 2C9 (P11712 whole entry): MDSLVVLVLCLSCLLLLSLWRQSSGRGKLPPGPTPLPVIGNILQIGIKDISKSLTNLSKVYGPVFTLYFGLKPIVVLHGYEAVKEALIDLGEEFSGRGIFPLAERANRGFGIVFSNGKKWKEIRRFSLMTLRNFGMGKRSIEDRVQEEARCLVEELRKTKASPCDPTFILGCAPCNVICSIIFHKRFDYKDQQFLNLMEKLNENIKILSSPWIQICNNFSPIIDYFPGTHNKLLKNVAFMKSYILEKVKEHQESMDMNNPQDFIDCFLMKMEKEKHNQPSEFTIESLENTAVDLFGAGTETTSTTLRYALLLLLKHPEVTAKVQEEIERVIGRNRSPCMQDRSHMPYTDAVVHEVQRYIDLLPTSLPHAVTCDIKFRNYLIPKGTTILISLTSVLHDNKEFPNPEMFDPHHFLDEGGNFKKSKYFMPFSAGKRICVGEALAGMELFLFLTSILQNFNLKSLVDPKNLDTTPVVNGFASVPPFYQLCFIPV

Q: What does the source list for `C[C@]1(c2nc3c(C(N)=O)cccc3[nH]2)CCCN1` [VELIPARIB]?
A: bioavailability [1]: 61%; AUC [2]: 1300 ng·h/mL; AUC [3]: 2200 ng·h/mL; half-life [4]: 1.9 h; Activity (Cytochrome P450 3A4): Not Active; Vd [5]: 3.1 L/kg; Vd [6]: 9.4 L/kg; AUC [7]: 3200 ng·h/mL; half-life [8]: 2.7 h; clearance [9]: 18.3 mL/min/kg; bioavailability [10]: 92%; fraction unbound at 5 µM [11]: 0.59; clearance [12]: 10 mL/min/kg; fraction unbound at 5 µM [13]: 0.59; half-life [14]: 1.6 h; Activity (Cytochrome P450 2C19): Not Active; Activity (Cytochrome P450 1A2): Not Active; TGI (B16-F10 [15]): 60%; Activity (Cytochrome P450 2C9): Not Active; clearance [16]: 33.3 mL/min/kg; bioavailability [17]: 56%; Cmax [18]: 500 ng/mL; fraction unbound at 5 µM [19]: 0.59; Activity (Cytochrome P450 2A6): Not Active; TGI (MX1 [20]): 31%; half-life [21]: 1.2 h; AUC [22]: 1500 ng·h/mL; Activity (B16-F10 [23]): 2452 mm3; Cmax [24]: 800 ng/mL; TGI (MX1 [25]): 21%
